Laboratory results taken from ChEMBL document CHEMBL1146376, “Antiviral activity of berberine and related compounds against human cytomegalovirus” (Bioorg Med Chem Lett, 2007).
pIC50: −log10 of the molar value. The source made the active and inactive calls. The rule behind the calls is not given here.

Columns and labels:
[1] = (§1) Cytotoxicity against MRC5 cells; type: cell-based, Homo sapiens; settings: human, MRC5 cells
Human betaherpesvirus 5 [2] = test: Antiviral activity against HCMV in MRC5 cells by plaque reduction assay; type: functional, organism-based; settings: Human betaherpesvirus 5, MRC5
How it was run: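 HCMV plaque yield reduction assay in MRC-5 cells. IC50 is the 50% inhibitory concentration. Values are means of three experiments.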

[3] = Selectivity index, ratio of CC50 for MRC5 cells to IC50 for HCMV; type: functional
How it was run: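 Ratio of CC50 (50% cytotoxic concentration in MRC-5 cells) to IC50 from the HCMV plaque yield reduction assay in MRC-5 cells. Values are means of three experiments.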

MRC5 = test: as §1; type: cell-based, Homo sapiens; settings: Homo sapiens, MRC5
Human betaherpesvirus 5 [4] = test: Inhibition of HCMV proliferation in MRC5 cells after 54 hrs post-infection at 10 uM by plaque assay; type: functional, organism-based
How it was run: (§2)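 Time-of-addition: MRC-5 cultures were infected at 0.5 PFU/cell, and compound (10 µM) was added at set times from 0 to 120 h post-infection. Virus titre was measured by plaque assay at 168 h post-infection and expressed as percent of control plaque numbers. Values are means of duplicate assays.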

Human betaherpesvirus 5 [5] = test: Inhibition of HCMV proliferation in MRC5 cells after 24 hrs post-infection at 10 uM by plaque assay; type: functional, organism-based; how it was run: as §2
Human betaherpesvirus 5 [6] = test: Inhibition of HCMV adsorption to MRC5 cells at 0.2 to 2 uM by infectious centre assay; type: functional, organism-based
How it was run: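 Infectious centre assay for adsorption: HCMV (1 PFU/cell), MRC-5 cell suspension (1 · 10^5 cells/mL) and compound (final 0.2, 0.5, 1, 2) were chilled on ice 2 h, then mixed and held 1 h at 4 C. Cells were washed with ice-cold PBS to remove unbound virus and compound. Pellets were diluted 100- or 1000-fold and plated onto MRC-5 monolayers for plaque counting.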

Human betaherpesvirus 5 [7] = test: Inhibition of HCMV penetration to MRC5 cells at 0.2 to 2 uM; type: functional, organism-based
How it was run: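 HCMV (about 100 PFU/well) was bound to pre-chilled MRC-5 monolayers for 1 h at 4 C, then washed three times with ice-cold PBS. Cells were shifted to 37 C in medium with compound (final 0.2, 0.5, 1 or 2). At 0, 0.5, 1, 2, 3, 6 and 10 h, unpenetrated virus was inactivated with 40 mM citrate buffer pH 3.0 for 1 min. Plaques were counted under 0.5% methylcellulose overlay.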

Structure (SMILES)	CC50 [1] [µM]	pIC50 (Human betaherpesvirus 5 [2])	Ratio CC50/IC50 [3]	pIC50 (MRC5)	Activity (Human betaherpesvirus 5 [4])	Activity (Human betaherpesvirus 5 [5])	Activity (Human betaherpesvirus 5 [6])	Activity (Human betaherpesvirus 5 [7])
COc1cc(OC)c2c(c1)OC(c1ccc(OC)c(OC)c1)C(OC)C2 (stereo not given)	68	4.77	4	–	–	–	–	–
COc1ccc(Cc2nccc3cc(OC)c(OC)cc23)cc1OC.Cl [PAPAVERINE HYDROCHLORIDE]	610	4.68	29	–	–	–	–	–
COc1ccc2c(c1OC)C(C(Cl)(Cl)Cl)N1CCc3cc4c(cc3C1=C2)OCO4 (stereo not given)	8.4	6.28	16	–	–	–	–	–
Nc1nc2c(ncn2COC(CO)CO)c(=O)[nH]1 [GANCICLOVIR]	–	6.04	1100	3.01	–	–	–	–
COc1cc(C[C@H]2C(=O)OC[C@@H]2Cc2ccc(OC)c(OC)c2)ccc1O [ARCTIGENIN]	76	5.68	36	–	–	–	–	–
COc1cc(OC)c2c(c1)OC(c1ccc(OC)c(OC)c1)C(O)C2 (stereo not given)	190	< 3.70	<1	–	–	–	–	–
COc1ccc2c(c1OC)C(C#N)N1CCc3cc4c(cc3C1=C2)OCO4 (stereo not given)	–	6.06	18	4.80	–	–	–	–
COc1ccc(C2CC(=O)c3c(OC)cc(O)cc3O2)cc1 (stereo not given)	12	4.04	0.13	–	–	–	–	–
COc1ccc2c(c1OC)CN1CCc3cc4c(cc3[C@@H]1C2)OCO4 [CANADINE]	125	4.92	10	–	–	–	–	–
COc1ccc(C[C@H]2COC(=O)[C@@H]2Cc2ccc(O[C@@H]3O[C@H](CO)[C@@H](O)[C@H](O)[C@H]3O)c(OC)c2)cc1OC [ARCTIIN]	240	4.80	15	–	–	–	–	–
COc1ccc2cc3[n+](cc2c1OC)CCc1cc2c(cc1-3)OCO2.[Cl-] [BERBERINE CHLORIDE]	74	6.17	110	–	Active	Active	inactive	inactive
COc1ccc2c(c1OC)CN1CCc3cc4c(cc3C1=C2)OCO4 [DIHYDROBERBERINE]	155	4.03	1.7	–	–	–	–	–
